These results are taken from ChEMBL document CHEMBL4038340, “Development of Novel Peptide-Based Michael Acceptors Targeting Rhodesain and Falcipain-2 for the Treatment of Neglected Tropical Diseases (NTDs)” (J Med Chem, 2017).

The source made the active and inactive calls. No cut-off for these calls is given here.

Data set [1] addresses Rhodesain (Trypanosoma brucei rhodesiense) (UniProt Q95PM0). Description: Inhibition of recombinant Trypanosoma brucei rhodesiense rhodesain expressed in Pichia pastoris assessed as first order rate constant using Cbz-Phe-Arg-AMC as substrate after 30 mins by fluorescence assay. A digest of the protocol: (§1)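 Recombinant rhodesain with fluorogenic substrate Cbz-Phe-Arg-AMC. Preliminary screen at a fixed inhibitor concentration of 50 µM. Equal volume of DMSO served as negative control and E-64 as irreversible positive control. Active compounds went on to continuous assays at seven concentrations, from minimally to fully inhibitory, giving kinac (min-1), Ki (nM) and k2nd = kinac/Ki (M-1 min-1).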

Data set [2] has as its target T1, Procathepsin L (Homo sapiens, UniProt P07711). Description: Inhibition of human cathepsin L assessed as first order rate constant using Cbz-Phe-Arg-AMC as substrate after 10 mins by fluorescence assay.
Target sequence in this assay (P07711 114-333 limits assumed): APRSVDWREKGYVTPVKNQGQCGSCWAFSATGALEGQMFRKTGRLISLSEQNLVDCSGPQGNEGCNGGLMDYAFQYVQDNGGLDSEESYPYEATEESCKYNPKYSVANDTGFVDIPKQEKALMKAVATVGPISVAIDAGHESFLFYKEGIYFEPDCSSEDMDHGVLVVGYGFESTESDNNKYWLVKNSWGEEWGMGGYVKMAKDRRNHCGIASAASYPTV
The nature of data set [3]: Cytotoxicity against human HeLa cells assessed as decrease in cell viability after 48 hrs by MTT assay. It is filed as cell-based. (In general: Tetrazolium assays rely on reduction of a dye to a coloured formazan, in cell work by metabolically active cells.)
In data set [4] the test system is Trypanosoma brucei brucei. Description: Antiparasitic activity against bloodstream form of Trypanosoma brucei brucei 449 after 48 hrs by ATPlite assay. It is filed as functional. The following applies: Trypanosoma brucei, 449, 48 h.
The subject of data set [5] is Trypanosoma brucei brucei. Description: Antiparasitic activity against bloodstream form of Trypanosoma brucei brucei 449 after 24 hrs by ATPlite assay. It is filed as functional. The following applies: Trypanosoma brucei, 449, 24 h. A general note: ATP-based viability assays read luminescence as a measure of living cells.
For the next data set, the target named is Rhodesain (Trypanosoma brucei rhodesiense, UniProt Q95PM0). The experiment in a line: Inhibition of recombinant Trypanosoma brucei rhodesiense rhodesain expressed in Pichia pastoris using Cbz-Phe-Arg-AMC as substrate after 30 min by fluorescence assay. A digest of the protocol: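 Recombinant rhodesain with fluorogenic Cbz-Phe-Arg-AMC substrate. Compounds were first screened at a fixed 50 µM, with DMSO as negative control and an irreversible clan CA cysteine-protease inhibitor as positive control. Continuous assays at seven inhibitor concentrations, from minimally to fully inhibitory, gave kinac (min-1) and Ki, with k2nd = kinac/Ki (M-1 min-1).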

Data set [6] concerns Trypanosoma brucei brucei. The experiment in a line: Effect on glutathione level in blood stream of Trypanosoma brucei brucei at 3 uM after 24 hrs by HPLC analysis. It is filed as functional. A digest of the protocol:
(§2)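 Bloodstream-form T. brucei were seeded at 1 x10^5 cells/ml and treated for 24 h, with untreated cells as control. Free thiols (GSH, T(SH)2), and free thiols plus disulfides (GSSG, TS2), were labelled with monobromobimane and quantified by HPLC. Values are mean ± SD of three independent experiments.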

Data set [7] relates to Trypanosoma brucei brucei. The experiment in a line: Inhibition of trypanothione synthetase in blood stream of Trypanosoma brucei brucei assessed as cellular content of free trypanothione at 3 uM after 24 hrs by HPLC analysis (reference value: 340 uM). A digest of the protocol: as §2
Data set [8] concerns Trypanosoma brucei brucei. The experiment in a line: Effect on protein bound glutathione level in blood stream of Trypanosoma brucei brucei. It is filed as functional.
Data set [9] relates to Trypanosoma brucei brucei. The experiment in a line: Inhibition of trypanothione synthetase in blood stream of Trypanosoma brucei brucei assessed as cellular content of free trypanothione after 24 hrs by HPLC analysis. The essentials: as §2
The target in data set [10] is Rhodesain (Trypanosoma brucei rhodesiense) (UniProt Q95PM0). The experiment in a line: Inhibition of recombinant Trypanosoma brucei rhodesiense rhodesain expressed in Pichia pastoris assessed as second order rate constant using Cbz-Phe-Arg-AMC as substrate after 30 mins by fluorescence assay. A digest of the protocol:
as §1

The target of another data set is T2, Falcipain 2 (Plasmodium falciparum, UniProt Q9N6S8).
T2 sequence (Q9N6S8 whole entry): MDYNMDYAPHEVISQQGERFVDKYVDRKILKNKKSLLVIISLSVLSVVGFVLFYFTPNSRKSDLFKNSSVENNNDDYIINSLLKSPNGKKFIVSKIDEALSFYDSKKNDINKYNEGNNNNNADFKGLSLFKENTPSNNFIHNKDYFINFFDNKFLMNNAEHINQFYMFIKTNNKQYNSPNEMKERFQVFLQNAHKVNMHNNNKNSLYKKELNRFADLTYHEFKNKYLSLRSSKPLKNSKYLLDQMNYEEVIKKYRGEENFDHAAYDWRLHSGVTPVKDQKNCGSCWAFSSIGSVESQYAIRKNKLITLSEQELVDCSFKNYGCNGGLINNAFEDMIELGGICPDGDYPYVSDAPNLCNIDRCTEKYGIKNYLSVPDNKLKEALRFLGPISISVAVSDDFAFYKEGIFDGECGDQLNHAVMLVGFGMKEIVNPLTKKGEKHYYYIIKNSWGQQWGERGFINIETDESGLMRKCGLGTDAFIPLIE
Description: Inhibition of recombinant Plasmodium falciparum falcipain-2 expressed in Escherichia coli M15(pREP4) using Cbz-Phe-Arg-AMC as substrate by fluorescence assay.

In a further data set the test system is Plasmodium falciparum. Description: Antiparasitic activity against Plasmodium falciparum W2 after 48 hrs by YOYO-1 probe-based flow cytometry. The conditions noted are these: W2, 48 h. It is filed as functional. (In general: Flow cytometry measures light scatter and fluorescence of single cells or particles in a stream.)
Data set [11] has as its target T1, Procathepsin L. Description: Inhibition of human cathepsin L using Cbz-Phe-Arg-AMC as substrate after 10 mins by fluorescence assay.
Target sequence in this assay (P07711 whole entry): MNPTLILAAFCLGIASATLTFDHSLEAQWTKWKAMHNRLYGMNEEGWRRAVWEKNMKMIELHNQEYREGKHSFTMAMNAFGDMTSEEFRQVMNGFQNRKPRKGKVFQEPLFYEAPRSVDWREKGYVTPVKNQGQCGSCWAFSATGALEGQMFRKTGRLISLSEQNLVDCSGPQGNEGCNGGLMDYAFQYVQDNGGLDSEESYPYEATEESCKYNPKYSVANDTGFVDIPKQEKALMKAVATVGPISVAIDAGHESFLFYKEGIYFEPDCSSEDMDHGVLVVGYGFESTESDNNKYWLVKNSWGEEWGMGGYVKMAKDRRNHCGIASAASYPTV
For data set [12], the target named is T1, Procathepsin L. The experiment in a line: Inhibition of human cathepsin L assessed as second order rate constant using Cbz-Phe-Arg-AMC as substrate after 10 mins by fluorescence assay.
Target sequence in this assay (P07711 114-333 limits assumed): as the sequence (P07711 114-333 limits assumed) above
Data set [13] can be described thus: Selectivity index, ratio of CC50 for human HeLa cells to EC50 for Trypanosoma brucei brucei 449 for 48 hrs. The conditions noted are these: read-out: Ratio CC50/EC50. It is filed as toxicity, cell-based.

Rhodesain (Trypanosoma brucei rhodesiense), sequence (Q95PM0 1-450): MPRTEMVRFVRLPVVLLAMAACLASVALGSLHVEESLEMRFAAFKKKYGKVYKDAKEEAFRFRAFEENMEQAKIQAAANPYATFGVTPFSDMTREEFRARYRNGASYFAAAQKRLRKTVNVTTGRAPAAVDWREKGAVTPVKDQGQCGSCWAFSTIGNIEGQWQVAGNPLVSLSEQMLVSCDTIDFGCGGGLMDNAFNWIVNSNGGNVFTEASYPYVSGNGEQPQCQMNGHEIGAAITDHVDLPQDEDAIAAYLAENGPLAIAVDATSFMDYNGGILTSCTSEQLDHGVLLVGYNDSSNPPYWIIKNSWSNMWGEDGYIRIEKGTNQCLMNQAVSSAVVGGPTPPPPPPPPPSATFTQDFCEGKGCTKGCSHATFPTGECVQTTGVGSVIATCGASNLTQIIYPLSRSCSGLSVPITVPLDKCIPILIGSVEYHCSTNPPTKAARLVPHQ
Rhodesain, sequence (Q95PM0 whole entry): as the sequence (Q95PM0 1-450) above

Take `CC(=O)/C=C/[C@H](CCc1ccccc1)NC(=O)[C@H](Cc1ccccc1)NC(=O)OCc1ccccc1`: the figures for the Kinact (in data set [1]; on Procathepsin L [2]) were 0.00255 min⁻¹ and 0.002 min⁻¹, respectively. Besides, the CC50 (as a rule, the concentration that lowers cell viability or growth by half) at 48 h in data set [3] came out at 7.9 µM. The concentration giving a half-maximal response (EC50) – broadly, the concentration that produces a half-maximal response – in data set [4] is 2.97 µM; in data set [5], 3.18 µM; in the data set on Plasmodium falciparum, 7.03 µM. The figures for the Ki at Rhodesain and on Procathepsin L [11] were 0.038 nM and 0.0004 µM, respectively. Further, the Activity entry in [6] is “Dose-dependent effect”; in data set [7] it was 160 µM. For the same compound, the outcome in data set [8] was inactive. Besides, the inhibition result in data set [9] was “Dose-dependent effect”. Besides, the K in data set [10] was 67000 ×10³ /M/min; on Procathepsin L [12], 5750 ×10³ /M/min. For the same compound, the concentration for half-maximal inhibition (IC50) (usually the concentration that gives 50% inhibition) on Falcipain 2 amounted to 3.01 µM. Further, the selectivity ratio at 48 h in data set [13] was found to be 2.6.
